Test results as given in paper PMC3285107 (ACS medicinal chemistry letters, 2012).
“Also recorded” adds a separate entry of the source.

Columns and labels:
[1] = test system: RGS4; assay: FCPIA: inhibition of Gαo binding to RGS4; details: for activity at RGS4: result in words
Outline: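 Primary FCPIA screen for inhibition of Gαo binding to RGS4, run in parallel against RGS8, its closest sequence relative, to assess selectivity. IC50 values are averages of two independent experiments. Calculated ΔpIC50 mean error: 0.2 for RGS4, 0.14 for RGS8.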

[2] = test system: M3 muscarinic receptors in HEK293T cells; assay: Carbachol-stimulated Ca2+ transient; format: cell-based; details: compound 10 μM, carbachol 10 nM, HEK cells with human M3 receptor
Outline: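 HEK-293 cells stably expressing human M3 muscarinic receptor, plated overnight, then loaded with Fluo4-NW for 30 min at 37 °C. Test compound added at 10 μM (1% DMSO). After […] minutes, baseline fluorescence read on a plate reader. Carbachol (10 nM final) injected, and the rise in intracellular Ca2+ expressed as percentage of baseline Ca2+ level.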

[3] = test system: cysteine protease papain; details: result in words; cited from earlier work
[4] = Aqueous solubility; format: physicochemical; details: result in words

Chain of RGS4 (P49798 whole entry): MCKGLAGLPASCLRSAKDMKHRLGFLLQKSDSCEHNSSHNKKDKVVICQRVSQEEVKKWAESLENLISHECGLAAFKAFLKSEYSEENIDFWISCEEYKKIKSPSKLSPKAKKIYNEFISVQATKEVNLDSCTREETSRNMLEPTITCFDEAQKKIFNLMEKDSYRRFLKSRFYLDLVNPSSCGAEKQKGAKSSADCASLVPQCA

Cc1ccc(Cn2sc(=O)n(Cc3ccc(F)cc3)c2=O)cc1 [1i]
selectivity for RGS4 versus RGS8 [1]: near three orders of magnitude

Cc1ccc(C2=CC(=O)N(Cc3ccccc3)C2=O)cc1 [compound 15]
activity at RGS4 [1]: neither 14 or 15 displayed activity

Cc1ccc(Cn2c(=O)sn(-c3ccc(C)cc3)c2=O)cc1 [compound 4]
selectivity for RGS4 versus RGS8 [1]: > 1000 fold

Cc1ccc(-n2sc(=O)n(Cc3cccc(Cl)c3)c2=O)cc1 [compound 5]
selectivity for RGS4 versus RGS8 [1]: > 1000 fold

Cc1ccc(-n2sc(=O)n(Cc3ccc(F)cc3)c2=O)cc1 [1a]
effect on carbachol-induced Ca2+ transient [2]: nearly completely abolished
inhibition of papain [3]: failing to inhibit

CCCCn1c(=O)sn(CC)c1=O [11b]
effect on carbachol-induced Ca2+ transient [2]: no effect; also recorded: no calcium transient
aqueous solubility [4]: high solubility; also recorded: excellent aqueous solubility

Cc1ccc(CN2C(=O)CN(c3ccc(C)cc3)C2=O)cc1 [compound 14]
activity at RGS4 [1]: neither 14 or 15 displayed activity

COc1ccc(Cn2c(=O)sn(-c3ccc(C)cc3)c2=O)cc1 [compound 7]
selectivity for RGS4 versus RGS8 [1]: > 1000 fold

Cc1ccc(-n2sc(=O)n(Cc3ccc(Cl)cc3)c2=O)cc1 [compound 3]
selectivity for RGS4 versus RGS8 [1]: > 1000 fold

Cc1ccc(Cn2sc(=O)n(Cc3ccccc3)c2=O)cc1 [2i]
selectivity for RGS4 versus RGS8 [1]: near three orders of magnitude

CCn1sc(=O)n(CCOC)c1=O [compound 13]
effect on carbachol-induced Ca2+ transient [2]: no effect
selectivity for RGS4 versus RGS8 [1]: > 600 fold
aqueous solubility [4]: further improved solubility
